Here are results for eight compounds from ChEMBL document CHEMBL2034975, “Cycloartane and friedelane triterpenoids from the leaves of Caloncoba glauca and their evaluation for inhibition of 11β-hydroxysteroid dehydrogenases” (J Nat Prod, 2012).

Where only a bound is given, the exact number is not on record here.

Common to all, as to assay type: cell-based
Test [1] deals with T1, 11-beta-hydroxysteroid dehydrogenase type 2 (Homo sapiens) (UniProt P80365).
T1 sequence (whole entry): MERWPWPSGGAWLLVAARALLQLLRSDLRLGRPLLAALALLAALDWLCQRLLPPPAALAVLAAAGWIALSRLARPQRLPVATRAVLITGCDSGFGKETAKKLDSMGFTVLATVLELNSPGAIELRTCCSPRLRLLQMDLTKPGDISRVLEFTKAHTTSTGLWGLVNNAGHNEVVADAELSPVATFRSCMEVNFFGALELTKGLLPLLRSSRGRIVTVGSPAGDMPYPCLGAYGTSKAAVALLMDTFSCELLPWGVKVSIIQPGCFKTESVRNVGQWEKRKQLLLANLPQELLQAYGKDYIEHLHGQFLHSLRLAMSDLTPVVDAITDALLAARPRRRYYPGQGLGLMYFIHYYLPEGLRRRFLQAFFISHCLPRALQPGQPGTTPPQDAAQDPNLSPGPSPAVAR
The experiment in a line: Inhibition of human 11beta-HSD2 expressed in HEK293 cells assessed as conversion of [3H]cortisone into [3H]cortisol at 1 uM by scintillation proximity assay.

Test [2] addresses T2, 11-beta-hydroxysteroid dehydrogenase type 2 (Mus musculus) (UniProt P51661).
T2 sequence (whole entry): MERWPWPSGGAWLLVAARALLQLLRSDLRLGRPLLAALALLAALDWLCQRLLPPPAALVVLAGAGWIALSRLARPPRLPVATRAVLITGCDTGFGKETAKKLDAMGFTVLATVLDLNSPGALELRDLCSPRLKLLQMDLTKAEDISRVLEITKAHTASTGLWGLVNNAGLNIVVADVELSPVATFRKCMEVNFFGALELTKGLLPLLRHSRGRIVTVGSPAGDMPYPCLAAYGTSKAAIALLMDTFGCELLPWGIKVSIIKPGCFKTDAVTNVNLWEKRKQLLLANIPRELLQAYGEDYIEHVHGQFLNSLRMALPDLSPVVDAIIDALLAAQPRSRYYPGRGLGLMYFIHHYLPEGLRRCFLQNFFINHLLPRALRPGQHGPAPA
The experiment in a line: Inhibition of mouse 11beta-HSD2 expressed in HEK293 cells assessed as conversion of [3H]cortisone into [3H]cortisol at 1 uM by scintillation proximity assay. (In general: SPA uses beads or plates that emit light when radiolabelled molecules are held near them.)

Test [3] has as its target 11-beta-hydroxysteroid dehydrogenase 1 (Mus musculus) (UniProt P50172). As to the kind of experiment: Inhibition of mouse 11beta-HSD1 expressed in HEK293 cells assessed as conversion of [3H]cortisone into [3H]cortisol at 1 uM by scintillation proximity assay.
Test [4] deals with T3, 11-beta-hydroxysteroid dehydrogenase 1 (Homo sapiens, UniProt P28845). As to the kind of experiment: Inhibition of human 11beta-HSD1 expressed in HEK293 cells assessed as conversion of [3H]cortisone into [3H]cortisol at 1 uM by scintillation proximity assay.
Target sequence in this assay (P28845 whole entry, looked up): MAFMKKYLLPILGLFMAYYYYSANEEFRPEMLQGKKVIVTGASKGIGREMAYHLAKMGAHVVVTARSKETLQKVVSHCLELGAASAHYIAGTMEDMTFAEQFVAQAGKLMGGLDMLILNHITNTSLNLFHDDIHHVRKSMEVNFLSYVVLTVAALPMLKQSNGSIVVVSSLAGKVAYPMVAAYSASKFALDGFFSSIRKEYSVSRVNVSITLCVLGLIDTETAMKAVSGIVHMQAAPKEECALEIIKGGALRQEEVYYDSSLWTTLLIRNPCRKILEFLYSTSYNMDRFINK
In test [5] the target is T4, 11-beta-hydroxysteroid dehydrogenase type 2 (Mus musculus, UniProt P51661).
T4 sequence (P51661 whole entry): T2 sequence (whole entry)
The experiment in a line: Inhibition of mouse 11beta-HSD2 expressed in HEK293 cells assessed as conversion of [3H]cortisone into [3H]cortisol by scintillation proximity assay.

In test [6] the target is T5, 11-beta-hydroxysteroid dehydrogenase type 2 (Homo sapiens, UniProt P80365).
T5 sequence (P80365 whole entry): T1 sequence (whole entry)
The experiment in a line: Inhibition of human 11beta-HSD2 expressed in HEK293 cells assessed as conversion of [3H]cortisone into [3H]cortisol by scintillation proximity assay.

For test [7], the target named is T3, 11-beta-hydroxysteroid dehydrogenase 1. The experiment in a line: Inhibition of human 11beta-HSD1 expressed in HEK293 cells assessed as conversion of [3H]cortisone into [3H]cortisol by scintillation proximity assay. Put shortly:
(§1)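 Full-length human or murine 11β-HSD1 cDNA was cloned into pcDNA3 and stably expressed in HEK-293 cells selected with 750 μg/mL G418. Microsomes from these cells were incubated with NADPH and [3H]cortisone. The [3H]cortisol formed was captured by a monoclonal antibody on protein A-coated SPA beads. Assays were run in duplicate and repeated twice; IC50 is given as the average. Glycyrrhizinic acid served as positive control.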
Target sequence in this assay (P28845 whole entry): as the sequence (P28845 whole entry, looked up) above

Test [8] addresses 11-beta-hydroxysteroid dehydrogenase 1 (Mus musculus, UniProt P50172). As to the kind of experiment: Inhibition of mouse 11beta-HSD1 expressed in HEK293 cells assessed as conversion of [3H]cortisone into [3H]cortisol by scintillation proximity assay. Put shortly:
as §1

Sequence of 11-beta-hydroxysteroid dehydrogenase 1 (Mus musculus, UniProt P50172) (P50172 whole entry): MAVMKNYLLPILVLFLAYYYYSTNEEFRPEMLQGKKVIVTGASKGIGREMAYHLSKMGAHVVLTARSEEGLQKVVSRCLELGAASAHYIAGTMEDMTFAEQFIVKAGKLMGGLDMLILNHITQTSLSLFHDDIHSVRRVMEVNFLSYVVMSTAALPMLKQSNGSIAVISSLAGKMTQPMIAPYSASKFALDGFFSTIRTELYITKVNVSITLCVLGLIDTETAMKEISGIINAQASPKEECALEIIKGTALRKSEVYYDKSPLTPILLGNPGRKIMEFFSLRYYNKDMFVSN
Sequence of 11-beta-hydroxysteroid dehydrogenase 1 (Mus musculus) (P50172 whole entry, looked up): as the sequence (P50172 whole entry) above

Broadly, the inhibition is the share of the control response that was lost under treatment. In the case of `C[C@H](CC[C@H](O)C(C)(C)O)[C@H]1[C@@H](O)C[C@]23C(=O)O[C@@]4(CC[C@]12C)C[C@@H]1CCC(=O)C(C)(C)[C@@H]1CC[C@H]43`, the inhibition in test [1], in test [2], in test [3] and in test [4] was under 50% each time.
A word on the IC50: it is the point on the concentration scale where inhibition reaches its midpoint. As for `C[C@H](CC[C@@H](O)C(C)(C)O)[C@H]1CC[C@@]2(C(=O)O)[C@@H]3CC[C@H]4C(C)(C)[C@@H](O)CC[C@@]45C[C@@]35CC[C@]12C` (relative stereo) [CALONCOBIC ACID B], the IC50 was over 100000 nM in test [5], 400 nM in test [6], 72 nM in test [7] and 13 nM in test [8].
`CC1(C)[C@@H](O[C@H]2O[C@H](C(=O)O)[C@@H](O)[C@H](O)[C@H]2O[C@@H]2O[C@H](C(=O)O)[C@@H](O)[C@H](O)[C@H]2O)CC[C@]2(C)[C@H]3C(=O)C=C4[C@@H]5C[C@@](C)(C(=O)O)CC[C@]5(C)CC[C@@]4(C)[C@]3(C)CC[C@@H]12` [GLYCYRRHIZIN]: the IC50 in test [7] turned out to be 6 nM; in test [8], 3 nM.
With `C=C(C)[C@@H](O)CC[C@@H](C)[C@H]1CC[C@@]2(C(=O)O)[C@@H]3CC[C@H]4C(C)(C)C(=O)CC[C@@]45C[C@@]35CC[C@]12C` (relative stereo) [CALONCOBIC ACID A], the IC50 in test [5] is over 100000 nM; in test [6], over 100000 nM; in test [7], 105 nM; in test [8], 132 nM.
As to `C[C@@H]1CC[C@@H](C(C)(C)O)OC(=O)[C@@]23C[C@@H](O)[C@H]1[C@@]2(C)CC[C@@]12C[C@@]14CCC(=O)C(C)(C)[C@@H]4CC[C@H]23`, the inhibition in test [1], in test [2], in test [3] and in test [4] was under 50% throughout.
`C=C1C[C@@H]2[C@@](C)(CC[C@]3(C)[C@H]4CC[C@@]5(C)[C@@H](CC[C@H](O)[C@@H]5C)[C@]4(C)CC[C@@]23C(=O)O)C[C@@H]1O`: the inhibition in test [1], in test [2], in test [3] and in test [4] was under 50% each time.
Turning to `C=C1C[C@@H]2[C@@]3(C)CC[C@]4(C)[C@H]5CC[C@@]6(C)[C@@H](CC[C@H](O)[C@@H]6C)[C@]5(C)CC[C@@]24C(=O)O[C@H]3[C@H]1O` (relative stereo), the inhibition in test [1], in test [2], in test [3] and in test [4] was under 50% throughout.
For the compound `CC(=O)O[C@H]1CC[C@@H]2[C@](C)(CC[C@H]3[C@@]2(C)CC[C@@]2(C(=O)O)[C@@H]4CC(C)(C)CC[C@]4(C)CC[C@]32C)[C@H]1C`, the inhibition in test [1], in test [2], in test [3] and in test [4] was under 50% each time.
